{
  "source": "ChEMBL document CHEMBL5647697",
  "about": "“Akt inhibition synergizes with polycomb repressive complex 2 inhibition in the treatment of multiple myeloma” (2019)",
  "key": {"[1]": {"biological_target": "Serine/threonine-protein kinase AKT (Homo sapiens) (UniProt P31751+Q9Y243+P31749)", "sequence (P31749 whole entry, looked up)": "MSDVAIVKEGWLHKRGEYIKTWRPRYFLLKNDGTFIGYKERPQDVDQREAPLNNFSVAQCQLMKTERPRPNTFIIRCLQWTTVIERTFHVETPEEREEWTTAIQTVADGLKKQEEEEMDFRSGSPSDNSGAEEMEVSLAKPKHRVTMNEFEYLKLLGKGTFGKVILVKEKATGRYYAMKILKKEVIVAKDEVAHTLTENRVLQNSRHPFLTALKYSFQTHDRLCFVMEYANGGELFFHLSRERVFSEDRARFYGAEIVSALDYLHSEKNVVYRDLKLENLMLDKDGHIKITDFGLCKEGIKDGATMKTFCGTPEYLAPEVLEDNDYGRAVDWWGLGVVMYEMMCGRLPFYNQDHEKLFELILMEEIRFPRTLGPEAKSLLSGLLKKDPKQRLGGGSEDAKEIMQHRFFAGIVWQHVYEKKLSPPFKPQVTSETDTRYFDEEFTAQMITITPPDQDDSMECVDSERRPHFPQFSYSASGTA", "sequence (P31751 whole entry, looked up)": "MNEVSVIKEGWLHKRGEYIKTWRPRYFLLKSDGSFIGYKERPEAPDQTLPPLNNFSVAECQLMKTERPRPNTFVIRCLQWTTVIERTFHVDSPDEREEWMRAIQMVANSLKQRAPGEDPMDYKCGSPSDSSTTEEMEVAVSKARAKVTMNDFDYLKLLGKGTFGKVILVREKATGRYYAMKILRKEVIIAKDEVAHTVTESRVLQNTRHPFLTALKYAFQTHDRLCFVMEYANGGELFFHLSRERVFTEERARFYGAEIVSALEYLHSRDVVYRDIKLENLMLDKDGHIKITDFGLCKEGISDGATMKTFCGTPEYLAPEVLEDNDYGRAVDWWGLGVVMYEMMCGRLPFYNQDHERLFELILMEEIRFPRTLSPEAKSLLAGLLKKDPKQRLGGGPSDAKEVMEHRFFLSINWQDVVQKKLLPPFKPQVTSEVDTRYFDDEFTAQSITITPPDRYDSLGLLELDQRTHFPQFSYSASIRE", "sequence (Q9Y243 whole entry, looked up)": "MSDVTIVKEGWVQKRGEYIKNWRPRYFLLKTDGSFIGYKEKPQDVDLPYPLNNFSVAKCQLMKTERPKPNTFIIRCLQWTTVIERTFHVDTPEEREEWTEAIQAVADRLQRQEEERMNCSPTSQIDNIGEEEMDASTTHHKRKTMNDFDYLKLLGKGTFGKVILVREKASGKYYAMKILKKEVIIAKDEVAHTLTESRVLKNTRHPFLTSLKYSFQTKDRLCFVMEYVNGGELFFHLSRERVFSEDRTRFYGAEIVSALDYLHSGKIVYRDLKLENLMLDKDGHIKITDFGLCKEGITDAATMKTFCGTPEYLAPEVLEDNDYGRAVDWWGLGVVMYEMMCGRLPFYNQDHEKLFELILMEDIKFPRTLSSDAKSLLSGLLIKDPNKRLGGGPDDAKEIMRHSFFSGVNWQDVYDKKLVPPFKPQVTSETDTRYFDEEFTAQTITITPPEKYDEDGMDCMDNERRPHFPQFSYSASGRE", "assay": "Inhibition of Akt phosphorylation in human MM1.S cells at 0.3 to 5 micromol/L for 6 to 48 hrs by Western blot analysis", "type": "cell-based", "conditions": "dose 0.3-5 µmol/L, time 6-48 hrs", "procedure,_shortened": "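MM.1S and H929 cells were treated with graded doses for 48 h, or with 5 μmol/L for the stated times. Lysates were immunoblotted, with GAPDH, total Akt and H3 as loading controls.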"}, "[2]": {"system": "MM1.S", "assay": "Downregulation of E2F2 mRNA expression in human MM1.S cells incubated at 0.3 to 3 micromol/L for 24 hrs by qRT-PCR analysis", "type": "functional, cell-based", "conditions": "dose 0.3-3 µmol/L", "procedure,_shortened": "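MM.1S and H929 cells given TAS-117 at the indicated doses for 24 h. mRNA measured by RT-qPCR, fold change after normalization to GAPDH; SD of triplicates; significance versus untreated control.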"}, "[3]": {"system": "OPM-2/BTZ", "assay": "Synergistic activity against human OPM-2/BTZ cells assessed as combination index preincubated in presence of 5 uM GSK126 for 72 hrs followed by compound addition at 1 uM incubated for 48 hrs by MTT assay", "type": "functional"}, "[4]": {"system": "NCI-H929", "assay": "Downregulation of CDK1 protein expression in human NCI-H929 cells incubated at 0.3 to 3 micromol/L for 48 hrs by Western blot analysis", "type": "functional, cell-based", "conditions": "dose 0.3-3 µmol/L", "procedure,_shortened": "(§1)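 MM.1S and H929 cells given TAS-117 at the indicated doses for 48 h. Protein levels assessed by immunoblot.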"}, "[5]": {"system": "NCI-H929", "assay": "Downregulation of E2F1 protein expression in human NCI-H929 cells incubated at 0.3 to 3 micromol/L for 48 hrs by Western blot analysis", "conditions": "dose 0.3-3 µmol/L"}, "[6]": {"system": "OPM-2/BTZ", "assay": "Synergistic activity against human OPM-2/BTZ cells assessed as combination index preincubated in presence of 5 uM GSK126 for 72 hrs followed by compound addition at 2 uM incubated for 48 hrs by MTT assay", "type": "functional"}, "[7]": {"system": "MM1.S", "assay": "Downregulation of CDK2 protein expression in human MM1.S cells incubated at 0.3 to 3 micromol/L for 48 hrs by Western blot analysis", "type": "functional, cell-based", "conditions": "dose 0.3-3 µmol/L", "procedure,_shortened": "as §1"}},
  "note": "Calls of active or inactive are those of the source. The calls are words filed in the database; no cut-off is given here.",
  "data": [
    {"compound": "C[C@]1(O)C[C@@](N)(c2ccc(-c3nc4n(c3-c3ccccc3)COc3ccncc3-4)cc2)C1", "note": "[PIFUSERTIB]", "values": [
      {"measurement": "inhibition", "setting": "[1]", "result": "Active"},
      {"measurement": "Activity", "setting": "[2]", "result": "Active"},
      {"measurement": "CI", "setting": "[3]", "result": 1.274},
      {"measurement": "Activity", "setting": "[4]", "result": "Active"},
      {"measurement": "Activity", "setting": "[5]", "result": "Active"},
      {"measurement": "CI", "setting": "[6]", "result": 0.967},
      {"measurement": "Activity", "setting": "[7]", "result": "Active"}
    ]}
  ]
}
